Source: the EternaBench riboswitch data

System: MS2 coat protein
Assay: apparent Kd, MS2 coat protein; higher = weaker binding; RNA-MaP array; FMN 200 µM where present
In short: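 Stalled E. coli RNA polymerase transcribed the designs on Illumina sequencing-chip clusters. SNAP-549-labelled MS2 coat protein was titrated from 0.7 or 1.5 nM, doubling to 3 µM, without and then with constant ligand, in 100 mM Tris-HCl pH 7.5, 80 mM KCl, 4 mM MgCl2, BSA, DTT, yeast tRNA and Tween-20. Per-cluster binding curves were fitted to green signal normalised to red-channel RNA signal and control-cluster median Fmax. The apparent Kd is the median of the filtered fits.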

[1] = designed as: OFF switch for flavin mononucleotide, no ligand
[2] = ligand present: flavin mononucleotide, designed as: OFF switch for flavin mononucleotide
[3] = designed as: ON switch for flavin mononucleotide, no ligand
[4] = ligand present: flavin mononucleotide, designed as: ON switch for flavin mononucleotide

| Sequence | apparent Kd [1] | apparent Kd [2] | apparent Kd [3] | apparent Kd [4] |
| --- | --- | --- | --- | --- |
| AGAAUUGUAGGAUAUACAUGAGGAUCACCCAUGUGGGAGGUGGAGCAUACAAGACGAGGUAGAAGGACAACGAC | 0.0923 µM | 0.0919 µM | – | – |
| AAUAUGUUGCAGAAGGUUAUAUUUAUAACGUUCCUCAUGACAUGAGGAUCACCCAUGUAAUUGUUGAAGGAUAUGCAAUAUAUU | 0.00541 µM | 0.00562 µM | – | – |
| AAUAACAGAGGAUAUACUAUUUUAUGUGUUUGUUAUUUUGAACAUGAGGAUCACCCAUGUAGAAGGCUGAGUAA | 0.0288 µM | 0.0289 µM | – | – |
| GGGCGGCGAGGAUAUGCAGGGCGGGCGCGCGGGCGCGCGCGACAUGAGGAUCACCCAUGUAGAAGGCGCCGGGC | 0.0191 µM | 0.129 µM | – | – |
| GAUAGAGAGCAGGAUAUCAUAGAAAUGUAUGAAUGAGAAGGGCUCACAUGAGGAUCACCCAUGUGGUCCUAGAU | 0.0258 µM | 0.236 µM | – | – |
| AAACUGGAGGACAAGGAUAUGUGCUCUACGACAUGAGGAUCACCCAUGUGAGACGUAGUAGUGAAACAGAAGGUGUCCUAUUGUA | – | – | 0.0201 µM | 0.0116 µM |
| GCCAUCACAUGAGGAUAUGCUCCCGUUUCGGGAGCAGAAGGCGUGUCAUUAGACAUGAGGAUCACCCAUGUAGUUAAGAUGGCA | – | – | 0.667 µM | 0.0228 µM |
| AGCAUGUAAGGAUAUGCAACACGACGUUCAAUCGUCGUGCCGCAGAAGGUACAUGAGGAUCACCCAUGUGCUCC | 0.104 µM | 0.129 µM | – | – |
| UGUCGGAGCCGAGGAUAUUACAUGAGGAUCACCCAUGUAUGAACCAAUAGCUGGAAACAGCAAUGUAAGAAGGCUGCUCCGACA | 0.00508 µM | 0.0157 µM | – | – |
| UAAUUUUUAGUAAGGAUAUCGGUCCCAAGGGACAACGAGAAGGUACAUGAGGAUCACCCAUGUGAUUAAAGAAU | 0.0282 µM | 0.221 µM | – | – |
| ACGGCAAUCAGAGGAUAUGGUUACAUGAGGAUCACCCAUGUCAAGGGUCUAAUUAGGUAUAACUACCAGAAGGCUGAAGGCCUA | 0.0561 µM | 0.0948 µM | – | – |
| UAGGUUGUCGUAGGAUAUGUAGGAUAUUCCUACAUGAGGAUCACCCAUGUUAGCAUGGAAGAAGGACAGAAGGACGAUGACCUU | – | – | 0.889 µM | 0.0156 µM |
| CGCUGUCAUGCAGGAUAUGCAUUGGUUUACAAUGCAGAAGGGCGAUUACAUGAGGAUCACCCAUGUGUAGACAGUGAAGAAGAG | – | – | 0.157 µM | 0.0129 µM |
| UAAUAAUAAUAAUAAUGGACUGAUACAUGAGGAUCACCCAUGUAGGAUAUGCAGUGGAAUACACUGCAGAAGGACAUACAGUCC | 0.0166 µM | 0.0172 µM | – | – |
| UUAUACGGUGAGGAUAUCUUCACUAAAGUGUGAAGAGAAGGCGCUACAUGAGGAUCACCCAUGUCUAUGGGCAG | 0.556 µM | 0.755 µM | – | – |
| GGUUGGCGAGGAUAUACAUGAGGAUCACCCAUGUGGUCCUGUGGCUGAUCUUGCCUAUGUAGAAGGCGCAAAUC | 0.0357 µM | 0.28 µM | – | – |
| AAGUGUGCCUAGGAUAUGUUCGGCCAAGGUCAUACAGAAGGAGGCACAUGAGGAUCACCCAUGUAGUGUCCAAC | 0.118 µM | 0.0294 µM | – | – |
| UAGAUGGGAGGAUAUACGUAGAUACAGAUUCAUGUAGUGCUACAUGAGGAUCACCCAUGUAGAAGGCCCGUCUU | 0.0394 µM | 0.33 µM | – | – |
| CUGUUAUAGAUCCAUUUUUUCAACAUGAGGAUCACCCAUGUGCAGGAUAUCGUGAUUAUUUUCAUCGAGAAGGGCAUAAUCACG | 0.0466 µM | 0.051 µM | – | – |
| GAUUGAGAGCAGGAUAUCAUAGAAAUGUAUGAAUGAGAAGGGCUCACAUGAGGAUCACCCAUGUGGUCCUAGAU | 0.0272 µM | 0.171 µM | – | – |
| AUUUAACCCAGCGGUGCUGAUGCACAUGAGGAUCACCCAUGUAGAAGGCAGCUAGACACUUAAGCUGAGGAUAUACAUGUAAGA | 0.0156 µM | 0.0633 µM | – | – |
| UUUUAACAUGAGGAUCACCCAUGUGAGGAUAUCGAAAUUUAUAUUUAUAUUAAUUUAUCGAGAAGGCACAUUUU | 0.149 µM | 0.164 µM | – | – |
| CUCUAUCAUGUAGGAUAUGCGUGGCGAAGCUAUGCAGAAGGACAUGAGGAUCACCCAUGUCUUUCUGUCUGCGGACGGACAGGG | 0.0331 µM | 0.0692 µM | – | – |
| AGAUUUAAUACAGGAUAUGUUAGUAUACAGUUGAUUGGUUAUUACAUUAUGACAGAAGGGUAGAACAUGAGGAUCACCCAUGUA | – | – | 0.241 µM | 0.115 µM |

| Sequence | apparent Kd [1] | apparent Kd [2] | apparent Kd [3] | apparent Kd [4] |
| --- | --- | --- | --- | --- |
| AGCUAGUGAGGAUAUACGAACAUGUCAAAAGACGUGAGGGAACAUGAGGAUCACCCAUGUAGAAGGCACUAGCA | 0.0388 µM | 0.033 µM | – | – |
| AAGACGUGGGAAGGAUAUCUGGAAUAUCGGUCGAGAGAAGGUCCCUCGACAUGAGGAUCACCCAUGUAACGCGGUCUACCGUGU | – | – | 0.596 µM | 0.494 µM |
| GUAGCAUACCGAGGAUAUUCAUACAAUAAAUAGACAUGAGGAUCACCCAUGUGGCGAAAGCCUUGGGAGAAGGCGGAAUGCUAC | – | – | 0.451 µM | 0.0376 µM |
| CGUGUUUCGUUGUAACCCAUUUACAUGAGGAUCACCCAUGUAGAGGAUAUAGGUCACCACGGUACCUAGAAGGCUGCAGGUGUG | 0.0303 µM | 0.041 µM | – | – |
| GGGUACAUCGGAGGAUAUCAUGUAAAUACAUGAGGAUCACCCAUGUCGAUGGAGACAUCGGAGAUUGAGAAGGCCGAUGUACAG | – | – | 0.146 µM | 0.00838 µM |
| CAGGAUAGAGGAUAUACGUAGAUACAGAUUCAUGUAAUCCUACAUGAGGAUCACCCAUGUAGAAGGCUAUCCUG | 0.018 µM | 0.113 µM | – | – |
| UGCCACCGGGAGAAGGGCAUACGUGAGGUCCUACAUAGUCACAUGAGGAUCACCCAUGUAGAAAUGCAGGAUAUCUCGUAGCAG | 0.00693 µM | 0.0135 µM | – | – |
| UCCUUCUGUUGAGGAUAUGUAAGACAGCAGCUGCUAUGGCGGCACGCUGAUACAGAAGGCAACAUGAGGAUCACCCAUGUUCAA | 0.0204 µM | 0.073 µM | – | – |
| AUAUUUAUUUAGAAGGACAUGAGGAUCACCCAUGUCGCUGGGCCCGGGAAACCGGGCCCGGCCAUGUAGGAUAUAGAUAGAUAU | 0.00853 µM | 0.00917 µM | – | – |
| CGCUGUCACGCAGGAUAUGCAUUGGAUUACAAUGCAGAAGGGCGAUAACAUGAGGAUCACCCAUGUGUAGACAGUGAAGAAGAG | – | – | 0.145 µM | 0.0272 µM |
| UUAUGUCGCGUAGGAUAUCAUUAGAGUUGUAAUUUAAUUGUAAUUUCGAUAUGAGAAGGACGUACACAUGAGGAUCACCCAUGU | 0.0172 µM | 0.0153 µM | – | – |
| CGCAUGGAGGGAGGAUAUGACAUGAGGAUCACCCAUGUAAAGGAUCCGACGUCAGAAGGCCCUAAGAAUUUACACAUUCUCUUA | 0.119 µM | 0.0267 µM | – | – |
| GAAUGAGAGCAGGAUAUCUUAUAAUUGUAUGAAAGAGAAGGGCUCACAUGAGGAUCACCCAUGUGGUCCUAGAU | 0.042 µM | 0.299 µM | – | – |
| AGUCGGCAUGAGAAGGGUUACAUGAGGAUCACCCAUGUGAUCAAAUCGUUAACAGGAUAUCAGGCGUCGGGCUUUACCCGGAGG | 0.0195 µM | 0.125 µM | – | – |
| UGAGCCGGCACUGAGGAUAUUCAUAUUUAAACAUGAGGAUCACCCAUGUAGGCCAGAAGGCCUUGGGAGAAGGCAGGUCGGCUCU | – | – | 0.399 µM | 0.0246 µM |
| ACUAGAUGAGGAUAUGCAUAUUUUCGUGUUCUUCUAGAUUAACAUGAGGAUCACCCAUGUAGAAGGCGUCAUUU | 0.0157 µM | 0.0184 µM | – | – |
| ACGUGACGGUUCGCGAGUGGACGGAGAAGGCAGACAUGAGGAUCACCCAUGUGAGCCUGCUAUUCUGAGGAUAUCCGUUCGCAC | 0.0257 µM | 0.13 µM | – | – |
| GUCAUCGCAUGAGGAUAUGCUCGGGUUUCCCGAGCAGAAGGCAUGUCAUAAGACAUGAGGAUCACCCAUGUAGUUAAGAUUGUA | – | – | 0.192 µM | 0.0125 µM |
| GGCUACGUUUCGUAGCAGUGUCAUCGAGAAGGCCCUGACAUGAGGAUCACCCAUGUUGUUACAUGGGAGGAUAUCGAUGAUACC | – | – | 0.0121 µM | 0.00527 µM |
| UCUGCCGCCGUGAGGAUAUGCCCAAACAAACGCGGGCAGAAGGCACAUGAGGAUCACCCAUGUCCCGCGGUUUU | 0.0196 µM | 0.0363 µM | – | – |
| GUGCCUAUCUGAGGAUAUCAACGCACUUGAGCGUGAGAAGGCAGAGGUACAUGAGGAUCACCCAUGUCCUCCAUAAAAUAAAAG | 0.00665 µM | 0.0141 µM | – | – |
| GUCAGCUCGUGAGGAUAUACAACACCGCUUCGGCAGUGUAUUAAGAUCACAUGAGGAUCACCCAUGUAGAAGGCACGAGCUGAU | 0.0129 µM | 0.255 µM | – | – |
| CUCACGUUAGUAGGAUAUCCGACAUGAGGAUCACCCAUGUCACUACGCCUCUAGGGAAGGUGUAAGGAGAAGGGCUGAUAAAUA | – | – | 0.174 µM | 0.098 µM |
| GUUGUGUGAGGAUAUGCCUGGCCGUGUGGCCGGUUUGGGUGGCAGAAGGUACAUGAGGAUCACCCAUGUACGGG | 0.105 µM | 0.107 µM | – | – |
